Measured values: ChEMBL document CHEMBL4732082, “Development of novel benzimidazole-derived neddylation inhibitors for suppressing tumor growth invitro and invivo” (Eur J Med Chem, 2021)

Key:
A549 [1] = assay: Antiproliferative activity against human A549 cells assessed as inhibition of cell proliferation at 100 uM incubated for 48 hrs by CCK-8 assay relative to control; type: functional; parameters: scale not given: the % may be the effect or the level left
Method in brief: (§1)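 Cells from ATCC, passaged six times, grown in DMEM with 10% FBS and penicillin/streptomycin at 37 °C under 5% CO2. Seeded at 2500 cells/well, cultured overnight, treated 48 h, viability read by CCK-8. Run in triplicate; values are the mean of three experiments.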

[2] = target: T1, NEDD8-activating enzyme E1 regulatory subunit (Homo sapiens) (UniProt Q13564); assay: Inhibition of NAE (unknown origin)-mediated neddylation assessed as suppression of cullin1-Nedd8 adduct formation at 25 uM preincubated for 10 mins followed by ATP addition and measured after 30 mins by immunoblot analysis relative to control; conditions: time 40.0 min
T1 sequence (whole entry): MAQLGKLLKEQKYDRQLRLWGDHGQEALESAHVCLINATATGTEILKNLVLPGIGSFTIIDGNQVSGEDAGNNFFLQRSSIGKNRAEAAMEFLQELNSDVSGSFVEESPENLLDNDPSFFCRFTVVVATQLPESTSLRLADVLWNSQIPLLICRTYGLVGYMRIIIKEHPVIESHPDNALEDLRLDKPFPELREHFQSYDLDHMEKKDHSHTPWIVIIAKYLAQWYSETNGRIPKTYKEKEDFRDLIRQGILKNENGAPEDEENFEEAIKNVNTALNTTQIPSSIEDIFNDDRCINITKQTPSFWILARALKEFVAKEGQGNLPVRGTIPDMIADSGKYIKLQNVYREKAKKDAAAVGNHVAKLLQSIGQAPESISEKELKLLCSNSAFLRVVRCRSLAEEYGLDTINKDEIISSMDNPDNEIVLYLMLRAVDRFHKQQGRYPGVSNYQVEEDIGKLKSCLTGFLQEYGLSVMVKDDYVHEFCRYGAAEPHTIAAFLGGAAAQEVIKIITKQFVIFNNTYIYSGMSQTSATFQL

A549 [3] = assay: Antiproliferative activity against human A549 cells incubated for 48 hrs by CCK-8 assay; type: functional, cell-based; conditions: A549, 48 h; method in brief: as §1
BEAS-2B = assay: Cytotoxicity against human BEAS-2B cells incubated for 48 hrs by CCK-8 assay; type: cell-based; method in brief: as §1
[4] = Cytotoxicity against human […] cells incubated for 48 hrs by CCK-8 assay; type: cell-based; method in brief: as §1
NCI-H1299 = assay: Antiproliferative activity against human H1299 cells incubated for 48 hrs by CCK-8 assay; type: functional, cell-based; conditions: NCI-H1299, 48 h; method in brief: as §1
[5] = target: T2, NEDD8-activating enzyme E1 catalytic subunit (Homo sapiens, UniProt Q8TBC4); assay: Inhibition of NAE (unknown origin)-mediated neddylation assessed as suppression of cullin1-Nedd8 adduct formation preincubated for 10 mins followed by ATP addition and measured after 30 mins by immunoblot analysis
T2 sequence (Q8TBC4 whole entry): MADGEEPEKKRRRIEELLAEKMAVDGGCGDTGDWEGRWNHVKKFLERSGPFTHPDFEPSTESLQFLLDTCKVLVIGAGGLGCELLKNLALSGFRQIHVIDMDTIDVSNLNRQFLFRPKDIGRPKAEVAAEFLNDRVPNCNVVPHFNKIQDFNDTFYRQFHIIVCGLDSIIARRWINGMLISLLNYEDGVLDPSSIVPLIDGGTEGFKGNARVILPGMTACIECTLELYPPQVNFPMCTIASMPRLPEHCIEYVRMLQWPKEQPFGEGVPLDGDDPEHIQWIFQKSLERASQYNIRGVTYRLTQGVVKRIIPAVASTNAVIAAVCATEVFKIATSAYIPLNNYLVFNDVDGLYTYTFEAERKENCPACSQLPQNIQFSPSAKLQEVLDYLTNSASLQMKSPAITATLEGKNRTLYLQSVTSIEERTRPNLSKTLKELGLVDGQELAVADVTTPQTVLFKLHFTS

Row | inhibition [2] [%] | SMILES | Activity (A549 [1]) [%] | also measured
1 | 47.6 | CCOc1nc2cccc(C(=O)NCCc3ccc(Cl)cc3)c2n1Cc1ccc(-c2ccccc2-c2nnn[nH]2)cc1 | 36.2 | –
2 | 27.9 | CCOc1nc2cccc(C(=O)NCCCOC)c2n1Cc1ccc(-c2ccccc2-c2nnn[nH]2)cc1 | 10.1 | –
3 | 41.2 | CCOc1nc2cccc(C(=O)OC(C)OC(=O)OC3CCCCC3)c2n1Cc1ccc(-c2ccccc2-c2nnnn2C)cc1 (stereo not drawn) | 16.8 | –
4 | 30.9 | CCOc1nc2cccc(C(=O)NC3CC3)c2n1Cc1ccc(-c2ccccc2-c2nnn[nH]2)cc1 | 11.3 | –
5 | 43.6 | CCOc1nc2cccc(C(=O)NCCc3cccc(OC)c3)c2n1Cc1ccc(-c2ccccc2-c2nnn[nH]2)cc1 | 57.7 | –
6 | 32.6 | CCCC(=O)N(Cc1ccc(-c2ccccc2-c2nnn[nH]2)cc1)c1ccccc1C(=O)OC(C)OC(=O)OC1CCCCC1 (stereo not drawn) | 15.2 | –
7 | 32.6 | CCCNC(=O)c1cccc2nc(OCC)n(Cc3ccc(-c4ccccc4-c4nnn[nH]4)cc3)c12 | 12.5 | –
8 | 60.9 | CCOc1nc2cccc(C(=O)Nc3ccc(S(N)(=O)=O)cc3)c2n1Cc1ccc(-c2ccccc2-c2nnn[nH]2)cc1 | 54.4 | –
9 | 39.4 | CCOc1nc2cccc(C(=O)NCCc3ccccc3)c2n1Cc1ccc(-c2ccccc2-c2nnn[nH]2)cc1 | 43.8 | –
10 | 25.8 | CCOc1nc2cccc(C(=O)Nc3ccc(OC)cc3)c2n1Cc1ccc(-c2ccccc2-c2nnn[nH]2)cc1 | 10.5 | –
11 | 38.1 | CCOc1nc2cccc(C(=O)NCc3ccc(F)cc3)c2n1Cc1ccc(-c2ccccc2-c2nnn[nH]2)cc1 | 35.4 | –
12 | 66.1 | CCOc1nc2cccc(C(=O)NCCc3ccc(Br)cc3)c2n1Cc1ccc(-c2ccccc2-c2nnn[nH]2)cc1 | 51.4 | –
13 | 48.9 | CCOc1nc2cccc(C(=O)NCc3ccccc3)c2n1Cc1ccc(-c2ccccc2-c2nnn[nH]2)cc1 | 54.5 | –
14 | 87.8 | CCOc1nc2cccc(C(=O)OC(C)OC(=O)OC3CCCCC3)c2n1Cc1ccc(-c2ccccc2-c2nn[nH]n2)cc1 (stereo not drawn) [CANDESARTAN CILEXETIL] | 69.2 | IC50 (A549 [3]): 65.9 µM; IC50 (BEAS-2B): 79.8 µM; IC50 [4]: 82.7 µM
15 | 35.7 | CCOc1nc2cccc(C(=O)NC(c3ccccc3)c3ccccc3)c2n1Cc1ccc(-c2ccccc2-c2nnn[nH]2)cc1 | 31.6 | –
16 | 29.5 | CCOc1nc2cccc(C(=O)NCCCN(C)C)c2n1Cc1ccc(-c2ccccc2-c2nnn[nH]2)cc1 | 9.8 | –
17 | 29.4 | CCOc1nc2cccc(C(=O)NCCCNC3CCCCC3)c2n1Cc1ccc(-c2ccccc2-c2nnn[nH]2)cc1 | 11.2 | –
18 | 35.7 | CCOc1nc2cccc(C(=O)NCCc3ccc4c(c3)OCO4)c2n1Cc1ccc(-c2ccccc2-c2nnn[nH]2)cc1 | 14.2 | –
19 | 39.8 | CCOc1nc2cccc(C(=O)Nc3ccncc3)c2n1Cc1ccc(-c2ccccc2-c2nnn[nH]2)cc1 | 39.5 | –
20 | 64.6 | CCOc1nc2cccc(C(=O)NCCCCc3ccccc3)c2n1Cc1ccc(-c2ccccc2-c2nnn[nH]2)cc1 | <20 | –
21 | 28.6 | CCOc1nc2cccc(C(=O)N[C@H]3CC[C@H](C(=O)OC)CC3)c2n1Cc1ccc(-c2ccccc2-c2nnn[nH]2)cc1 | 9.2 | –
22 | 36.8 | CCOc1nc2cccc(C(=O)NC3CCCCC3)c2n1Cc1ccc(-c2ccccc2-c2nnn[nH]2)cc1 | 12.1 | –

Row | inhibition [2] [%] | SMILES | Activity (A549 [1]) [%] | also measured
23 | 18.9 | CCOc1nc2ccccc2n1Cc1ccc(-c2ccccc2-c2nn[nH]n2)cc1 | 9.5 | –
24 | 44.7 | CCOc1nc2cc(C(=O)OC(C)OC(=O)OC3CCCCC3)ccc2n1Cc1ccc(-c2ccccc2-c2nnn[nH]2)cc1 (stereo not drawn) | 33.3 | –
25 | 32.1 | CCOc1nc2cccc(C(=O)NCCc3ccc(C)cc3)c2n1Cc1ccc(-c2ccccc2-c2nnn[nH]2)cc1 | 15.7 | –
26 | 86.7 | CCOc1nc2cccc(C(=O)NCCc3c(Cl)cccc3Cl)c2n1Cc1ccc(-c2ccccc2-c2nnn[nH]2)cc1 | 45.5 | –
27 | 34.6 | CCOc1nc2cccc(C(=O)Nc3ccccc3)c2n1Cc1ccc(-c2ccccc2-c2nnn[nH]2)cc1 | 13.1 | –
28 | 39.8 | CCOc1nc2cccc(C(=O)NOCc3ccccc3)c2n1Cc1ccc(-c2ccccc2-c2nnn[nH]2)cc1 | 24.3 | –
29 | 39.7 | CCOc1nc2cccc(C(=O)NC3CCCC3)c2n1Cc1ccc(-c2ccccc2-c2nnn[nH]2)cc1 | 11.9 | –
30 | 46.5 | CCOC(=O)CNC(=O)c1cccc2nc(OCC)n(Cc3ccc(-c4ccccc4-c4nnn[nH]4)cc3)c12 | 32.7 | –
31 | 90.5 | NS(=O)(=O)OC[C@@H]1C[C@@H](n2ccc3c(N[C@H]4CCc5ccccc54)ncnc32)C[C@@H]1O [PEVONEDISTAT] | 91.4 | IC50 (A549 [3]): 0.63 µM; IC50 (NCI-H1299): 0.49 µM; IC50 (BEAS-2B): 1.22 µM; IC50 [4]: 4.03 µM
32 | 29.5 | CCOc1nc2cccc(C(=O)OC(C)OC(=O)OC3CCCCC3)c2n1Cc1ccc(-c2ccccc2)cc1 (stereo not drawn) | 34.2 | –
33 | 34.2 | CCOc1nc2cccc(C(=O)OC(C)OC(=O)OC3CCCCC3)c2n1Cc1ccc(-c2ccccc2-c2noc(=O)[nH]2)cc1 (stereo not drawn) | 14.6 | –
34 | 57.4 | CCOc1nc2cccc(C(=O)NCCc3ccccc3Cl)c2n1Cc1ccc(-c2ccccc2-c2nnn[nH]2)cc1 | 36.6 | –
35 | 47.5 | CCOc1nc2cccc(C(=O)NCCc3ccc([N+](=O)[O-])cc3)c2n1Cc1ccc(-c2ccccc2-c2nnn[nH]2)cc1 | 53.5 | –
36 | 45.3 | CCOc1nc2cccc(C(=O)Nc3ccc(F)cc3)c2n1Cc1ccc(-c2ccccc2-c2nnn[nH]2)cc1 | 66.3 | –
37 | 35.8 | CCOc1nc2cccc(C(=O)NCCc3ccc(F)cc3F)c2n1Cc1ccc(-c2ccccc2-c2nnn[nH]2)cc1 | 12.5 | –
38 | 37.5 | CCOc1nc2cccc(C(=O)NCc3ccco3)c2n1Cc1ccc(-c2ccccc2-c2nnn[nH]2)cc1 | 18.9 | –
39 | 34.9 | CCOc1nc2cccc(C(=O)Nc3ccc4c(c3)OCO4)c2n1Cc1ccc(-c2ccccc2-c2nnn[nH]2)cc1 | 16.7 | –
40 | 82.9 | CCOc1nc2cccc(C(=O)NCCc3cc(Cl)ccc3Cl)c2n1Cc1ccc(-c2ccccc2-c2nnn[nH]2)cc1 | 77.6 | IC50 (A549 [3]): 39.3 µM; IC50 (NCI-H1299): 36.7 µM; IC50 (BEAS-2B): 80.8 µM; IC50 [4]: 64.9 µM; IC50 [5]: 6.67 µM
41 | 74.7 | CCOc1nc2cccc(C(=O)NCCc3c[nH]c4ccccc34)c2n1Cc1ccc(-c2ccccc2-c2nnn[nH]2)cc1 | 71.6 | IC50 (A549 [3]): 19.1 µM; IC50 (NCI-H1299): 18.2 µM; IC50 (BEAS-2B): 37.9 µM; IC50 [4]: 44.7 µM; IC50 [5]: 9.94 µM
42 | 47.9 | CCOc1nc2cccc(C(=O)NCc3ccc4c(c3)OCO4)c2n1Cc1ccc(-c2ccccc2-c2nnn[nH]2)cc1 | 53.19 | –
43 | 43.2 | CCOc1nc2ccc(C(=O)OC(C)OC(=O)OC3CCCCC3)cc2n1Cc1ccc(-c2ccccc2-c2nnn[nH]2)cc1 (stereo not drawn) | 56.9 | –
